Source: publication PMC4929832 (Nature, 2016)

Key:
MRCK-ALPHA = MRCK-ALPHA (Homo sapiens, UniProt Q5VT25); assay: kinase panel; assay type: biochemical
[1] = system: L858R/T790M-mutant lung cancer (genetically engineered mice); assay: Mouse efficacy study, tumor volume by MRI; assay type: in vivo; settings: EAI045 alone 60 mg/kg oral once daily, 4 weeks
HaCaT cells = assay: Proliferation assay; assay type: cell-based; settings: Homo sapiens, 72 h, read-out: EC50 Proliferation
Method in brief: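 Cells were maintained in 10% FBS/RPMI with penicillin/streptomycin and plated at 500 cells/well in 10% FBS RPMI. Serially diluted test compound was pin-transferred. Viability was read after 3 days by CellTiter-Glo luminescence and normalized to 0.1% DMSO-treated cells and empty wells. EC50 was obtained by non-linear regression curve fitting.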

MEK2 = MEK2 (Homo sapiens, UniProt P36507); assay: kinase panel; assay type: biochemical
Serotonin 5HT2A = Serotonin 5HT2A (Homo sapiens, UniProt P28223); assay: Serotonin 5HT2A calcium flux assay; assay type: cell-based
TRKA = TRKA (Homo sapiens, UniProt P04629); assay: kinase panel; assay type: biochemical
CDK6-CYCLIND3 = CDK6-CYCLIND3 (Homo sapiens, UniProt Q00534); assay: kinase panel; assay type: biochemical
CAMK1A = CAMK1A (Homo sapiens, UniProt Q14012); assay: kinase panel; assay type: biochemical
CAMK1A, sequence (Q14012 whole entry): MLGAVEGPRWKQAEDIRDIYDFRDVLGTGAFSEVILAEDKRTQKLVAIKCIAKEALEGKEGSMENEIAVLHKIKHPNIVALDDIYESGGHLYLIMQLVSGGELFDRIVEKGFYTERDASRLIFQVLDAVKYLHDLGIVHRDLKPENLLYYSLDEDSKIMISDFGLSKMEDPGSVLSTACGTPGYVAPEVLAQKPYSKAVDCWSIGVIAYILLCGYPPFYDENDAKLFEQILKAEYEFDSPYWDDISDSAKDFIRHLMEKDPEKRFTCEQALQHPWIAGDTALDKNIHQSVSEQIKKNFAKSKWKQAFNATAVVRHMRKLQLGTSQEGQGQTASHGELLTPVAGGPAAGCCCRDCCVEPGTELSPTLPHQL

LTK = LTK (Homo sapiens, UniProt P29376); assay: kinase panel; assay type: biochemical
MUSK = MUSK (Homo sapiens, UniProt O15146); assay: kinase panel; assay type: biochemical
MUSK, sequence (O15146 24-869): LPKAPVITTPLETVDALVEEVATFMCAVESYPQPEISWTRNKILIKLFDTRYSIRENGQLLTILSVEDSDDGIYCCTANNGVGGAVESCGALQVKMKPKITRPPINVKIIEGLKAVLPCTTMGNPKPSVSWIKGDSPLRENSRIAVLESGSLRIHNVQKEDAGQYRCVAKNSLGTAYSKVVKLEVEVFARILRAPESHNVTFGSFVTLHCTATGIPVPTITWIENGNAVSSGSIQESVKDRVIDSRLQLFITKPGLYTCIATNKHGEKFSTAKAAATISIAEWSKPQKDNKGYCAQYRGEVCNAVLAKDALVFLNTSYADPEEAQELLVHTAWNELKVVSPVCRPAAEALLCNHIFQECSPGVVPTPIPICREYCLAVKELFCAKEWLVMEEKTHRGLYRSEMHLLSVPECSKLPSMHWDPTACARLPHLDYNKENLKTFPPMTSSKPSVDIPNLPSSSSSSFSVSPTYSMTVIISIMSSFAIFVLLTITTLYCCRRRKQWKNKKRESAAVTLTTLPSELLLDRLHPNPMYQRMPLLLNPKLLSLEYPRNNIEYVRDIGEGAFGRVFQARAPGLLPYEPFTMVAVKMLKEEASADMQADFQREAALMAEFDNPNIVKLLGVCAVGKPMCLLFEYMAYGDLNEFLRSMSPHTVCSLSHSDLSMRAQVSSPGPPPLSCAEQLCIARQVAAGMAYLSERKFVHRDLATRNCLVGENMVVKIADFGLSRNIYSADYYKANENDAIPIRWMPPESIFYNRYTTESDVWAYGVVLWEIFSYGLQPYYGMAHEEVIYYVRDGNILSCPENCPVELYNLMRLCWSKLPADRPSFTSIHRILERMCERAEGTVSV

LYNB = LYNB (Homo sapiens, UniProt P07948); assay: kinase panel; assay type: biochemical
PKC-ALPHA = PKC-ALPHA (Homo sapiens, UniProt P17252); assay: kinase panel; assay type: biochemical
ROS = ROS (Homo sapiens, UniProt P08922); assay: kinase panel; assay type: biochemical
NEK9 = NEK9 (Homo sapiens, UniProt Q8TD19); assay: kinase panel; assay type: biochemical
NEK7 = NEK7 (Homo sapiens, UniProt Q8TDX7); assay: kinase panel; assay type: biochemical
HIPK3 = HIPK3 (Homo sapiens, UniProt Q9H422); assay: kinase panel; assay type: biochemical
CK1 = assay: kinase panel; assay type: biochemical; settings: CK1, 1 μM
LRRK2-G2019S = LRRK2-G2019S (Homo sapiens, UniProt Q5S007, G2019S); assay: kinase panel; assay type: biochemical
SRPK2 = SRPK2 (Homo sapiens, UniProt P78362); assay: kinase panel; assay type: biochemical
AMP-A1B1G1 = AMP-A1B1G1 (Homo sapiens, UniProt Q13131); assay: kinase panel; assay type: biochemical
AMP-A1B1G1, sequence (Q13131 whole entry): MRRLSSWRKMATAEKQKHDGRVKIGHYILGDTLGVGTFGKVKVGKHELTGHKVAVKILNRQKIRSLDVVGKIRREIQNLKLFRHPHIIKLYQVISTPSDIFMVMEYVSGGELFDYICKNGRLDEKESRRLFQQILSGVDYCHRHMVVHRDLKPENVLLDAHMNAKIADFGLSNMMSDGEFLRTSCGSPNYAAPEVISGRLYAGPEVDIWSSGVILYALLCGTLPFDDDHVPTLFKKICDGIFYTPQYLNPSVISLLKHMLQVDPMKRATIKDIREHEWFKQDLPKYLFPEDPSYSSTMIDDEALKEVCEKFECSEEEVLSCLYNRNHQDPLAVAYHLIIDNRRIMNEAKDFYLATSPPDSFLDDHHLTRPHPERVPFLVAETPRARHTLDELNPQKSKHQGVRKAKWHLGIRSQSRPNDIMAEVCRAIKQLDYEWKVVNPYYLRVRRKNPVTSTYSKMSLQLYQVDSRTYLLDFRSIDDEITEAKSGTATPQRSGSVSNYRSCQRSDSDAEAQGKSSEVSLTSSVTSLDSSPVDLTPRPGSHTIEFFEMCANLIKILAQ
AMP-A1B1G1, sequence (Q9Y478 whole entry partner): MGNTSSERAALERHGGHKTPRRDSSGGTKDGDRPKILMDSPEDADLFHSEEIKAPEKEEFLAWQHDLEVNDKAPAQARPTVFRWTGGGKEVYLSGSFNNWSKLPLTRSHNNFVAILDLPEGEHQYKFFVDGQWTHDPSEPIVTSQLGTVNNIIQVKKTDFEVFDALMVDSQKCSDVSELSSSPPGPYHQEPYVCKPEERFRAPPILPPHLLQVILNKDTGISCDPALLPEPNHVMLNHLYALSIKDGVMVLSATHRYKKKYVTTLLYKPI
AMP-A1B1G1, sequence (P54619 whole entry partner): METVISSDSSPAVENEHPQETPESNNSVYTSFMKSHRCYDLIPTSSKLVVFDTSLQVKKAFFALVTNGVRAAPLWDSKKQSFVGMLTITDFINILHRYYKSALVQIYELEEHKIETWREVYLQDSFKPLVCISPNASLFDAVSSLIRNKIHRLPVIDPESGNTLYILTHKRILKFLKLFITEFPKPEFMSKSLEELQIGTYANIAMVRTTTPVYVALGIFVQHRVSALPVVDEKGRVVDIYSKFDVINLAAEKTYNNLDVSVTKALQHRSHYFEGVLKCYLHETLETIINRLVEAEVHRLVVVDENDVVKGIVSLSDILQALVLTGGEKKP

ALK2 = ALK2 (Homo sapiens, UniProt Q04771); assay: kinase panel; assay type: biochemical
EPH-A3 = EPH-A3 (Homo sapiens, UniProt P29320); assay: kinase panel; assay type: biochemical
SRC = SRC (Homo sapiens, UniProt P12931); assay: kinase panel; assay type: biochemical
TBK1 = TBK1 (Homo sapiens, UniProt Q9UHD2); assay: kinase panel; assay type: biochemical
PRKG2 = PRKG2 (Homo sapiens, UniProt Q13237); assay: kinase panel; assay type: biochemical
PRKG2, sequence (Q13237 whole entry): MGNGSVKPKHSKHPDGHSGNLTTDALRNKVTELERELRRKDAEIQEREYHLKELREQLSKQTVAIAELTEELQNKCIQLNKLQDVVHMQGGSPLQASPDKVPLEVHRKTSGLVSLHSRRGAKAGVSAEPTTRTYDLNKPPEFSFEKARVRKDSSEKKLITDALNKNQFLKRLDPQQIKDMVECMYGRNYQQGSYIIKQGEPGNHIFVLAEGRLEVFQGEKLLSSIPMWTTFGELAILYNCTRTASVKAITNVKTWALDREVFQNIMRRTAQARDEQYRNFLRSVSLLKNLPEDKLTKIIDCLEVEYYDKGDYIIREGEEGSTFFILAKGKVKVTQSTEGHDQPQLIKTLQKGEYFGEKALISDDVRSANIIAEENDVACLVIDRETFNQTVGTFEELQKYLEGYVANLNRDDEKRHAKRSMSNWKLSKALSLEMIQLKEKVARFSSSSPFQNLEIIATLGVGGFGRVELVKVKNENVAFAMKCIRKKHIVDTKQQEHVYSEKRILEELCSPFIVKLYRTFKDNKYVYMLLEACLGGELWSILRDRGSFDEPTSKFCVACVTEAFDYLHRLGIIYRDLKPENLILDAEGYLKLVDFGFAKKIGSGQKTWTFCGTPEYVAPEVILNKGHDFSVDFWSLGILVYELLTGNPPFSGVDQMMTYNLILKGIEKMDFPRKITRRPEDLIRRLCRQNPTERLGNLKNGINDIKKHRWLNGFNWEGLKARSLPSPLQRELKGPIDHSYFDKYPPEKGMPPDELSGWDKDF

MST1 = MST1 (Homo sapiens, UniProt Q13043); assay: kinase panel; assay type: biochemical
ROCK2 = ROCK2 (Homo sapiens, UniProt O75116); assay: kinase panel; assay type: biochemical
FER = FER (Homo sapiens, UniProt P16591); assay: kinase panel; assay type: biochemical
ALK5 = ALK5 (Homo sapiens, UniProt P36897); assay: kinase panel; assay type: biochemical
PKC-IOTA = PKC-IOTA (Homo sapiens, UniProt P41743); assay: kinase panel; assay type: biochemical
PRAK = PRAK (Homo sapiens, UniProt Q8IW41); assay: kinase panel; assay type: biochemical
FLT-4 = FLT-4 (Homo sapiens, UniProt P35916); assay: kinase panel; assay type: biochemical
Muscarinic M1 receptor = Muscarinic M1 receptor (Homo sapiens, UniProt P11229); assay: Muscarinic M1 receptor assay; assay type: binding
Muscarinic M1 receptor, sequence (P11229 whole entry): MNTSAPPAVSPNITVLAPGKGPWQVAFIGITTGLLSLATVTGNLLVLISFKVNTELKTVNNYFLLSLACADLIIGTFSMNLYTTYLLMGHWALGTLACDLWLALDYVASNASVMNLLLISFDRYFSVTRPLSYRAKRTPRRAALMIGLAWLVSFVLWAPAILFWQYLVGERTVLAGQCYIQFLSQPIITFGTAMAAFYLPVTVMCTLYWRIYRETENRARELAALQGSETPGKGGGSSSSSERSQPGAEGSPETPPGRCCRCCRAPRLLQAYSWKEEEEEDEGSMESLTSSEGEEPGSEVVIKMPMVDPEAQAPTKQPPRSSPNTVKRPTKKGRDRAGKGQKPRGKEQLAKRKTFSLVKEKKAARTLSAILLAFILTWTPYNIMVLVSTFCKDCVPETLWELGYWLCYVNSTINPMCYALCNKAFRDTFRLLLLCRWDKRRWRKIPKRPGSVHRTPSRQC

PDGFR-BETA = PDGFR-BETA (Homo sapiens, UniProt P09619); assay: kinase panel; assay type: biochemical
EPH-B2 = EPH-B2 (Homo sapiens, UniProt P29323); assay: kinase panel; assay type: biochemical
EPH-B2, sequence (P29323 19-1055): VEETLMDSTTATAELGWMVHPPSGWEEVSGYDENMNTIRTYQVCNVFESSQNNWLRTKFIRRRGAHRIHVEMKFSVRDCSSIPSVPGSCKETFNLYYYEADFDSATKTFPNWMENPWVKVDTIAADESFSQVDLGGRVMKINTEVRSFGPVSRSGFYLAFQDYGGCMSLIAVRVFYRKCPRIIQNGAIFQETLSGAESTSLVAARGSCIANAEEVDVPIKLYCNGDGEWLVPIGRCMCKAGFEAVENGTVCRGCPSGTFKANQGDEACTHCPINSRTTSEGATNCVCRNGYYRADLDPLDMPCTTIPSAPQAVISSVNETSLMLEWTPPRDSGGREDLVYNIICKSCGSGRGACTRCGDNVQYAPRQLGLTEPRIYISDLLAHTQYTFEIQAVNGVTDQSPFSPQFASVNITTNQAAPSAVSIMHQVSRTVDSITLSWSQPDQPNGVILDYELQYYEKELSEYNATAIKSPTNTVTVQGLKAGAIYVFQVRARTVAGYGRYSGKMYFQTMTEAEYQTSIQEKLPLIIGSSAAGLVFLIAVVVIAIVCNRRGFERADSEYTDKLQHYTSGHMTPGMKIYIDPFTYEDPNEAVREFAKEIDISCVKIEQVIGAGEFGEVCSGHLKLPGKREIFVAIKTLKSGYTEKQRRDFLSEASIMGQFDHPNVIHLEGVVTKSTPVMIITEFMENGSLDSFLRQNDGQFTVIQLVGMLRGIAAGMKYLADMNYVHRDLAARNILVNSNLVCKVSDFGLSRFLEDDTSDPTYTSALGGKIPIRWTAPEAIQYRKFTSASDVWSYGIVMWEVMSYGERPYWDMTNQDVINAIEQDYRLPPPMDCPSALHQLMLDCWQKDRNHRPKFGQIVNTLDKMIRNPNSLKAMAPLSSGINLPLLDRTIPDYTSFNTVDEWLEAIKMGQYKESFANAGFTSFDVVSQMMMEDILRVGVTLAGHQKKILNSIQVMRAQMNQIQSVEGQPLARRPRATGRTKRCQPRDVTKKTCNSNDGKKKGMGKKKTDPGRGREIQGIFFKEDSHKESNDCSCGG

SGK2 = SGK2 (Homo sapiens, UniProt Q9HBY8); assay: kinase panel; assay type: biochemical
SGK2, sequence (Q9HBY8 whole entry): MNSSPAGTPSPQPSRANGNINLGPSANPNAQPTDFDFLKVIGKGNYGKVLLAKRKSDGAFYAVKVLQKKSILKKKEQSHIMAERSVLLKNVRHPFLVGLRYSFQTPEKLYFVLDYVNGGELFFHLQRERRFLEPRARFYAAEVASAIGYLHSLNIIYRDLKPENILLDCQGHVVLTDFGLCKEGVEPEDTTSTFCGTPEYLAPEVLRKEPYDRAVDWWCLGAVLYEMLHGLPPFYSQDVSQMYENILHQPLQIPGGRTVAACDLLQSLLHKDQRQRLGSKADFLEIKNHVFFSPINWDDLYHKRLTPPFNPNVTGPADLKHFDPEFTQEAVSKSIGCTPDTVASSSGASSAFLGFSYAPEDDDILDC

STK16 = STK16 (Homo sapiens, UniProt O75716); assay: kinase panel; assay type: biochemical
CDK7 = CDK7 (Homo sapiens, UniProt P50613); assay: kinase panel; assay type: biochemical
BRAF = BRAF (Homo sapiens, UniProt P15056); assay: kinase panel; assay type: biochemical
CDK5-P25 = CDK5-P25 (Homo sapiens, UniProt Q00535); assay: kinase panel; assay type: biochemical
MAP4K5 = MAP4K5 (Homo sapiens, UniProt Q9Y4K4); assay: kinase panel; assay type: biochemical
Nicotinic (CNS) Receptor = assay: Nicotinic; assay type: binding; settings: human IMR32 cells

Which results are given for `O=C(Nc1nccs1)C(c1cc(F)ccc1O)N1Cc2ccccc2C1=O` (stereo not drawn) [EAI045, 2-(5-fluoro-2-hydroxyphenyl)-2-(1-oxo-2,3-dihydro-1H-isoindol-2-yl)-N-(1,3-thiazol-2-yl)acetamide]?
inhibition at 1 µM (MRCK-ALPHA): 0%; tumor response [1]: did not respond; EC50 (HaCaT cells): > 10 µM; inhibition at 1 µM (MEK2): 0%; IC50 (Serotonin 5HT2A): > 30 µM; inhibition at 1 µM (TRKA): 0%; inhibition at 1 µM (CDK6-CYCLIND3): 2%; inhibition at 1 µM (CAMK1A): 0%; inhibition at 1 µM (LTK): 1%; inhibition at 1 µM (MUSK): 0%; inhibition at 1 µM (LYNB): 3%; inhibition at 1 µM (PKC-ALPHA): 0%; inhibition at 1 µM (ROS): 1%; inhibition at 1 µM (NEK9): 0%; inhibition at 1 µM (NEK7): 0%; inhibition at 1 µM (HIPK3): 0%; % inhibition (CK1): 0%; inhibition at 1 µM (LRRK2-G2019S): 0%; inhibition at 1 µM (SRPK2): 10%; inhibition at 1 µM (AMP-A1B1G1): 1%; inhibition at 1 µM (ALK2): 0%; inhibition at 1 µM (EPH-A3): 1%; inhibition at 1 µM (SRC): 0%; inhibition at 1 µM (TBK1): 3%; inhibition at 1 µM (PRKG2): 8%; inhibition at 1 µM (MST1): 0%; inhibition at 1 µM (ROCK2): 0%; inhibition at 1 µM (FER): 4%; inhibition at 1 µM (ALK5): 0%; inhibition at 1 µM (PKC-IOTA): 0%; inhibition at 1 µM (PRAK): 0%; inhibition at 1 µM (FLT-4): 1%; IC50 (Muscarinic M1 receptor): > 30 µM; inhibition at 1 µM (PDGFR-BETA): 4%; inhibition at 1 µM (EPH-B2): 0%; inhibition at 1 µM (SGK2): 0%; inhibition at 1 µM (STK16): 0%; inhibition at 1 µM (CDK7): 0%; inhibition at 1 µM (BRAF): 0%; inhibition at 1 µM (CDK5-P25): 0%; inhibition at 1 µM (MAP4K5): 13%; IC50 (Nicotinic (CNS) Receptor): > 30 µM
